Results reported in ChEMBL document CHEMBL4765495, “Semisynthesis and Biological Evaluation of Platencin Thioether Derivatives: Dual FabF and FabH Inhibitors against MRSA” (ACS Med Chem Lett, 2021).
pKd: −log10 of the molar value. Converted amounts (≈) assume the structure as drawn. The source made the active and inactive calls. No cut-off for these calls is given here. Positions of bridges follow the written chain, without caps; N, C: chain ends. Non-standard residues stand in square brackets, D forms with d. Residues, ends and D or L forms follow the SMILES beside them. *: point of attachment. X1 = CC[C@H](C)CCCCC(=O)*; Dab = NCC[C@H](N)C(=O)O

Tests used:
Staphylococcus aureus [1] = test: Antibacterial activity against methicillin resistant Staphylococcus aureus assessed as inhibition of bacterial growth measured after 16 hrs by agar plate dilution method; format: functional
How it was run: (§1)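 Clinical MSSA and MRSA strains isolated from local hospitals; MIC determined by plate dilution; data from at least two independent experiments.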

Staphylococcus aureus [2] = test: Inhibition of Staphylococcus aureus FabH A81V mutant assessed as bacterial growth inhibition measured after 18 hrs by resazurin dye based broth dilution assay
How it was run: (§2)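 S. aureus strains carrying point mutations in the FabH active site; MIC determined by broth dilution; data from at least two independent experiments.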

Escherichia coli [3] = test: Binding affinity to His6-tagged Escherichia coli FabF C163Q mutant expressed in Escherichia coli BL21 (DE3) assessed as change in enthalpy measured after 200 sec by isothermal titration calorimetry
How it was run: (§3)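 Ligands were dissolved in PBS (10 mM, pH 7.4) and titrated into E. coli FabF(C163Q) in the same buffer. Protein was at 12 or 14 μM and ligand at 250 μM. Thermodynamic parameters (ΔH, ΔS, ΔG, Kd, n) were calculated from the heat of binding. Runs were done at least three times; one representative run was used.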

Staphylococcus aureus [4] = test: Antibacterial activity against methicillin sensitive Staphylococcus aureus assessed as inhibition of bacterial growth measured after 16 hrs by agar plate dilution method; format: functional; how it was run: as §1
[5] = Binding affinity to His6-tagged Escherichia coli FabF C163Q mutant expressed in Escherichia coli BL21 (DE3) assessed as binding constant measured after 200 sec by isothermal titration calorimetry; how it was run: as §3
Escherichia coli [6] = test: Binding affinity to His6-tagged Escherichia coli FabF C163Q mutant expressed in Escherichia coli BL21 (DE3) assessed Gibbs free energy change measured after 200 sec by isothermal titration calorimetry; how it was run: as §3
Escherichia coli [7] = test: Binding affinity to His6-tagged Escherichia coli FabF C163Q mutant expressed in Escherichia coli BL21 (DE3) assessed as change in entropy measured after 200 sec by isothermal titration calorimetry; how it was run: as §3
Staphylococcus aureus [8] = test: Antibacterial activity against methicillin resistant Staphylococcus aureus assessed as inhibition of bacterial growth measured after 18 hrs in presence of 10% human serum by resazurin dye based broth dilution assay; format: functional
Escherichia coli [9] = test: Antibacterial activity against Escherichia coli harboring delta tolC mutant assessed as inhibition of bacterial growth measured after 16 hrs by agar plate dilution method; format: functional
Escherichia coli [10] = test: Binding affinity to His6-tagged Escherichia coli FabF C163Q mutant expressed in Escherichia coli BL21 (DE3) assessed as stoichiometry ratio measured after 200 sec by isothermal titration calorimetry; how it was run: as §3
Enterococcus faecalis = test: Antibacterial activity against Enterococcus faecalis ATCC 29212 assessed as inhibition of bacterial growth measured after 16 hrs by agar plate dilution method; format: functional
Staphylococcus aureus [11] = test: Antibacterial activity against Staphylococcus aureus ATCC 29213 assessed as inhibition of bacterial growth measured after 16 hrs by agar plate dilution method; format: functional
How it was run: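 MIC determined by plate dilution against the reference strain; values from at least two independent experiments.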

Staphylococcus aureus [12] = test: Inhibition of Staphylococcus aureus FabH A81V/A111T mutant assessed as bacterial growth inhibition measured after 18 hrs by resazurin dye based broth dilution assay; how it was run: as §2
[13] = biological target: T1, 3-oxoacyl-[acyl-carrier-protein] synthase 2 (Staphylococcus aureus) (UniProt Q5TKS0); test: Binding affinity to His6-tagged Staphylococcus aureus FabF expressed in Escherichia coli BL21 (DE3) assessed as decrease in melting temperature at 10 uM by SYPRO orange based differential scanning fluorimetry
T1 sequence (whole entry): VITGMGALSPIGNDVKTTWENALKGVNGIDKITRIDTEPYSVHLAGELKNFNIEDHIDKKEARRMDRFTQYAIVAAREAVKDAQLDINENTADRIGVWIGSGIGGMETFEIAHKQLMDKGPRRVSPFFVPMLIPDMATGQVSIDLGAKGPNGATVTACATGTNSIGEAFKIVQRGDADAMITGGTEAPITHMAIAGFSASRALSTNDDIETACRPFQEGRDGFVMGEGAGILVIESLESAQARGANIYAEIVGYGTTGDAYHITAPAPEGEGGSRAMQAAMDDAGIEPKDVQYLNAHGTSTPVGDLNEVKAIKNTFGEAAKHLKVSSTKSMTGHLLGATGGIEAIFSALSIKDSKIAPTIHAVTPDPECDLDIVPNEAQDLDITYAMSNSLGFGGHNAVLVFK
How it was run: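 S. aureus FabF melting curves were measured by DSF in 20 mM HEPES, 180 mM NaCl, pH 7.5, a buffer selected by screening seven buffers. ΔTm was derived from the melting-temperature shift caused by ligand; n = 4.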

Escherichia coli [14] = test: Binding affinity to His6-tagged Escherichia coli FabH expressed in Escherichia coli BL21 (DE3) assessed as decrease in melting temperature at 10 uM by SYPRO orange based differential scanning fluorimetry
How it was run: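 Purified E. coli FabH melting curves were recorded with and without ligand by thermal-shift fluorometry in 1.0 M Tris-HCl, pH 6.8, a buffer chosen from seven screened. ΔTm was taken from the Tm shift; n = 4.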

Compound	MIC (Staphylococcus aureus [1])	MIC (Staphylococcus aureus [2])	deltaH (Escherichia coli [3])	MIC (Staphylococcus aureus [4])	pKd [5]	deltaG (Escherichia coli [6])	-TdeltaS (Escherichia coli [7])	MIC (Staphylococcus aureus [8])	MIC (Escherichia coli [9])	Ratio (Escherichia coli [10])	MIC (Enterococcus faecalis)	MIC (Staphylococcus aureus [11])	MIC (Staphylococcus aureus [12])	Activity [13]	Activity (Escherichia coli [14])
C[C@]12C[C@@]34C=CC(=O)[C@@](C)(CCC(=O)Nc5c(O)ccc(C(=O)O)c5O)[C@@H]3[C@H](C[C@@H]1C4)O2	1 µg/mL (≈ 2.27 µM)	> 32 µg/mL	-2.06 kcal/mol	0.5 µg/mL (≈ 1.13 µM)	7.76	-10 kcal/mol	-7.95 kcal/mol	2 µg/mL	32 µg/mL (≈ 72.5 µM)	1.16	2 µg/mL (≈ 4.53 µM)	1 µg/mL (≈ 2.27 µM)	> 32 µg/mL	–	–
CC1(C)S[C@@H]2[C@H](NC(=O)[C@H](N)c3ccccc3)C(=O)N2[C@H]1C(=O)O	–	16 µg/mL (≈ 45.8 µM)	–	–	–	–	–	–	–	–	–	–	32 µg/mL (≈ 91.6 µM)	–	–
CC[C@H](C)CCCCC(=O)N[C@@H](CCN)C(=O)N[C@H](C(=O)N[C@@H](CCN)C(=O)N[C@H]1CCNC(=O)[C@H]([C@@H](C)O)NC(=O)[C@H](CCN)NC(=O)[C@H](CCN)NC(=O)[C@H](CC(C)C)NC(=O)[C@@H](Cc2ccccc2)NC(=O)[C@H](CCN)NC1=O)[C@@H](C)O (X1-[Dab]T[Dab][Dab][Dab][dF]L[Dab][Dab]T; lactam 4-C)	–	–	–	–	–	–	–	–	4 µg/mL (≈ 3.32 µM)	–	–	–	–	–	–
C=C1C[C@]23C=C(SCCC)C(=O)[C@@](C)(CCC(=O)Nc4c(O)ccc(C(=O)O)c4O)[C@@H]2CC1CC3 (single isomer, unassigned)	4 µg/mL (≈ 8.01 µM)	–	–	4 µg/mL (≈ 8.01 µM)	–	–	–	–	–	–	–	8 µg/mL (≈ 16 µM)	–	Active	Active
C=C1C[C@]23C=C(Sc4ccccn4)C(=O)[C@@](C)(CCC(=O)Nc4c(O)ccc(C(=O)O)c4O)[C@@H]2CC1CC3 (single isomer, unassigned)	2 µg/mL (≈ 3.74 µM)	–	–	2 µg/mL (≈ 3.74 µM)	–	–	–	–	–	–	–	4 µg/mL (≈ 7.48 µM)	–	Active	Active
C=C1C[C@]23C=C(Sc4ccc(I)cc4)C(=O)[C@@](C)(CCC(=O)Nc4c(O)ccc(C(=O)O)c4O)[C@@H]2CC1CC3 (single isomer, unassigned)	4 µg/mL (≈ 6.06 µM)	–	–	4 µg/mL (≈ 6.06 µM)	–	–	–	–	–	–	–	8 µg/mL (≈ 12.1 µM)	–	Active	Active
C=C1C[C@]23C=C(SC(C)(C)C)C(=O)[C@@](C)(CCC(=O)Nc4c(O)ccc(C(=O)O)c4O)[C@@H]2CC1CC3 (single isomer, unassigned)	8 µg/mL (≈ 15.6 µM)	–	–	8 µg/mL (≈ 15.6 µM)	–	–	–	–	–	–	–	16 µg/mL (≈ 31.1 µM)	–	Active	Active
C=C1C[C@]23C=C(Sc4ccc(Br)cc4)C(=O)[C@@](C)(CCC(=O)Nc4c(O)ccc(C(=O)O)c4O)[C@@H]2CC1CC3 (single isomer, unassigned)	1 µg/mL (≈ 1.63 µM)	8 µg/mL (≈ 13.1 µM)	–	1 µg/mL (≈ 1.63 µM)	–	–	–	16 µg/mL	> 32 µg/mL	–	2 µg/mL (≈ 3.27 µM)	4 µg/mL (≈ 6.53 µM)	4 µg/mL (≈ 6.53 µM)	Active	Active
C=C1C[C@]23C=C(Sc4ccc(C)cc4)C(=O)[C@@](C)(CCC(=O)Nc4c(O)ccc(C(=O)O)c4O)[C@@H]2CC1CC3 (single isomer, unassigned)	1 µg/mL (≈ 1.83 µM)	16 µg/mL (≈ 29.2 µM)	–	2 µg/mL (≈ 3.65 µM)	–	–	–	> 32 µg/mL	> 32 µg/mL	–	2 µg/mL (≈ 3.65 µM)	4 µg/mL (≈ 7.3 µM)	16 µg/mL (≈ 29.2 µM)	Active	Active
C=C1C[C@]23C=C(Sc4ccccc4C)C(=O)[C@@](C)(CCC(=O)Nc4c(O)ccc(C(=O)O)c4O)[C@@H]2CC1CC3 (single isomer, unassigned)	1 µg/mL (≈ 1.83 µM)	4 µg/mL (≈ 7.3 µM)	–	1 µg/mL (≈ 1.83 µM)	–	–	–	32 µg/mL	> 32 µg/mL	–	2 µg/mL (≈ 3.65 µM)	1 µg/mL (≈ 1.83 µM)	4 µg/mL (≈ 7.3 µM)	Active	Active
C=C1C[C@]23C=C(Sc4cccs4)C(=O)[C@@](C)(CCC(=O)Nc4c(O)ccc(C(=O)O)c4O)[C@@H]2CC1CC3 (single isomer, unassigned)	2 µg/mL (≈ 3.71 µM)	–	–	2 µg/mL (≈ 3.71 µM)	–	–	–	–	–	–	–	2 µg/mL (≈ 3.71 µM)	–	Active	Active
C=C1C[C@]23C=C(Sc4ncccn4)C(=O)[C@@](C)(CCC(=O)Nc4c(O)ccc(C(=O)O)c4O)[C@@H]2CC1CC3 (single isomer, unassigned)	8 µg/mL (≈ 14.9 µM)	–	–	8 µg/mL (≈ 14.9 µM)	–	–	–	–	–	–	–	16 µg/mL (≈ 29.9 µM)	–	Active	Active
C=C1C[C@]23C=C(SCCO)C(=O)[C@@](C)(CCC(=O)Nc4c(O)ccc(C(=O)O)c4O)[C@@H]2CC1CC3 (single isomer, unassigned)	> 32 µg/mL	> 32 µg/mL	-1.09 kcal/mol	32 µg/mL (≈ 63.8 µM)	6.65	-8.8 kcal/mol	-7.72 kcal/mol	> 32 µg/mL	> 32 µg/mL	1.17	2 µg/mL (≈ 3.99 µM)	8 µg/mL (≈ 15.9 µM)	> 32 µg/mL	–	–
C=C1C[C@@]23CCC1C[C@H]2[C@](C)(CCC(=O)Nc1c(O)ccc(C(=O)O)c1O)C(=O)[C@@H]1O[C@@H]13 (single isomer, unassigned)	4 µg/mL (≈ 9.06 µM)	> 32 µg/mL	-1.66 kcal/mol	4 µg/mL (≈ 9.06 µM)	6.99	-9.25 kcal/mol	-7.59 kcal/mol	16 µg/mL	4 µg/mL (≈ 9.06 µM)	1.17	2 µg/mL (≈ 4.53 µM)	8 µg/mL (≈ 18.1 µM)	> 32 µg/mL	Active	Active
CC(=O)NC[C@H]1CN(c2ccc(N3CCOCC3)c(F)c2)C(=O)O1 [LINEZOLID]	0.5 µg/mL (≈ 1.48 µM)	–	–	0.5 µg/mL (≈ 1.48 µM)	–	–	–	–	–	–	0.5 µg/mL (≈ 1.48 µM)	0.5 µg/mL (≈ 1.48 µM)	–	–	–
